This note sets out measurements from ChEMBL document CHEMBL5036326, “Development of Covalent, Clickable Probes for Adenosine A1 and A3 Receptors” (J Med Chem, 2021).

Data set [1] concerns the target T1, Adenosine receptor A1 (Homo sapiens, UniProt P30542).
T1 sequence (P30542 whole entry): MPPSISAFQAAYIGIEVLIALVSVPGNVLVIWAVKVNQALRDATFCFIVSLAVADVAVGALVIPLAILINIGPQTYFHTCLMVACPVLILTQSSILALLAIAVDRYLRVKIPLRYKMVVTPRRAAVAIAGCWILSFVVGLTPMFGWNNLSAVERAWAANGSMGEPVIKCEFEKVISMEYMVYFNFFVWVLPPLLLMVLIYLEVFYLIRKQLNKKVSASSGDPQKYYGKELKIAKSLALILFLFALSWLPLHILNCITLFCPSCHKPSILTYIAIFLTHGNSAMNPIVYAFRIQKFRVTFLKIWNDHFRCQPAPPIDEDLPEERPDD
Description: Displacement of [3H] DPCPX from human A1 adenosine receptor expressed in Flp-In-CHO cell membrane incubated for 4 hrs by microbeta scintillation counting method. It is filed as cell membranes. For orientation: Displacement assays read how much labelled ligand stays bound in the presence of the test substance.

In data set [2] the target is T1, Adenosine receptor A1. The experiment in a line: Displacement of [3H] DPCPX from human adenosine A1 receptor expressed in Flp-In-CHO cell membrane incubated for 3 hrs followed by compound washout and further incubated for 4 hrs with radioligand by microbeta scintillation counting method. It is filed as cell membranes.
Data set [3] addresses T1, Adenosine receptor A1. Description: Antagonist activity at human adenosine A1 receptor expressed in Flp-In-CHO cell membrane assessed as inhibition of NECA-induced cAMP accumulation in presence of forskolin measured after 40 mins by alpha screen LANCE assay. The data set is classed as functional, cell membranes. For orientation: cAMP levels reflect the balance of adenylyl cyclase and phosphodiesterase activity.

Data set [4] addresses T2, Adenosine receptor A2b (Homo sapiens, UniProt P29275).
T2 sequence (P29275 whole entry): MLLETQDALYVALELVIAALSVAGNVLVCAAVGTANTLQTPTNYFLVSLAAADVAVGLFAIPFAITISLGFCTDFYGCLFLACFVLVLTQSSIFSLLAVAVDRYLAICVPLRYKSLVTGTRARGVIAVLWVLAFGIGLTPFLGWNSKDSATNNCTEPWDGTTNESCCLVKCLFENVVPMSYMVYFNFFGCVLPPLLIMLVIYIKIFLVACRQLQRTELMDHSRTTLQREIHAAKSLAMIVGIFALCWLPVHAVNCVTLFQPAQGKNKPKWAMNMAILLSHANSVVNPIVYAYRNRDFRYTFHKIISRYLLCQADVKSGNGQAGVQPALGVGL
Description: (§1) Antagonist activity at human adenosine A2B receptor expressed in Flp-In-CHO cell membrane assessed as inhibition of NECA-induced cAMP accumulation in presence of forskolin measured after 40 mins by alpha screen LANCE assay. It is filed as functional. In a few lines:
(§2)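 A2BR-FlpInCHO cells seeded at 30000 cells/well and incubated overnight at 37 °C. Antagonists tested against a submaximal (EC80) NECA concentration; NECA curves run alongside. cAMP response normalized to buffer (0%) and 3 μM forskolin (100%). Affinity derived by fitting NECA–antagonist interaction data to a competitive model. Duplicates, ≥3 experiments.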

The target of data set [5] is T1, Adenosine receptor A1. Description: Antagonist activity at human adenosine A1 receptor expressed in Flp-In-CHO cell membrane assessed as inhibition of forskolin-stimulated cAMP accumulation preincubated for 5 min followed by forskolin stimulation and further incubated for 30 mins in presence of NECA by alphascreen LANCE assay.
Data set [6] concerns the target T3, Adenosine receptor A2b (Homo sapiens) (UniProt P29275).
T3 sequence (whole entry): T2 sequence (P29275 whole entry)
The description is as §1. The data set is classed as functional. To be noted: filed as antagonist. The procedure, abridged:
as §2

For data set [7], the target named is T4, Adenosine receptor A2a (Homo sapiens, UniProt P29274). The experiment in a line: Antagonist activity at human adenosine A2A receptor expressed in Flp-In-CHO cell membrane assessed as inhibition of NECA-induced cAMP accumulation in presence of forskolin measured after 40 mins by alpha screen LANCE assay. It is filed as functional, cell membranes.
Data set [8] has as its target T5, Adenosine receptor A3 (Homo sapiens, UniProt P0DMS8).
T5 sequence (P0DMS8 whole entry): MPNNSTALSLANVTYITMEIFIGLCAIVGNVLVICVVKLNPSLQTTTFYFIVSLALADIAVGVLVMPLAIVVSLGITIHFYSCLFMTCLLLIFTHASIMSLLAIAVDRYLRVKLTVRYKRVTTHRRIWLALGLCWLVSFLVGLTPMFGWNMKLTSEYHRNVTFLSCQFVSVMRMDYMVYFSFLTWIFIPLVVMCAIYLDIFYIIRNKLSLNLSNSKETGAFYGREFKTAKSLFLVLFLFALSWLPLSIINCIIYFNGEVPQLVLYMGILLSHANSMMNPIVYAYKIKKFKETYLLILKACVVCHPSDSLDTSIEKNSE
Description: Antagonist activity at human adenosine A3 receptor expressed in Flp-In-CHO cell membrane assessed as inhibition of NECA-induced cAMP accumulation in presence of forskolin measured after 40 mins by alpha screen LANCE assay. It is filed as functional, cell membranes.

The target of data set [9] is T6, Adenosine receptor A1 (Homo sapiens) (UniProt P30542).
T6 sequence (whole entry): T1 sequence (P30542 whole entry)
The following applies: Flp-In-CHO, Membrane, filed as antagonist, time 40.0 min.

For data set [10], the target named is T6, Adenosine receptor A1 (Homo sapiens). The following applies: Flp-In-CHO, Membrane, filed as antagonist, time 40.0 min. This is another data set of the same source.
Data set [11] has as its target T4, Adenosine receptor A2a. To be noted: Flp-In-CHO, Membrane, filed as antagonist, time 40.0 min.
Data set [12] deals with T7, Adenosine receptor A3 (Homo sapiens) (UniProt P0DMS8).
T7 sequence (whole entry): T5 sequence (P0DMS8 whole entry)
The following applies: Flp-In-CHO, Membrane, filed as antagonist, time 40.0 min.

The target of data set [13] is T6, Adenosine receptor A1 (Homo sapiens). The experiment in a line: Displacement of [3H] DPCPX from human A1 adenosine receptor expressed in Flp-In-CHO cell membrane at 1 uM incubated for 4 hrs by microbeta scintillation counting method. The data set is classed as cell membranes. The following applies: filed as antagonist. In a few lines:
(§3)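 Membranes (15 μg) from hA1R-FlpInCHO cells incubated with competing ligand and about 1 nM [3H]DPCPX for 4 h at 25 °C. Binding buffer: HEPES, glucose, salts, 1 unit/mL ADA, pH 7.4. Filtration, ice-cold 0.9% NaCl washes, then β-counting. Nonspecific binding defined with 1 μM SLV320. Specific binding normalized to binding without competitor.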

The target is the same in data set [14]. Description: Displacement of [3H] DPCPX from human A1 adenosine receptor expressed in Flp-In-CHO cell membrane at 10 uM incubated for 4 hrs by microbeta scintillation counting method. The data set is classed as cell membranes. In a few lines: as §3
Data set [15] can be described thus: Solubility of the compound at 10 uM. The data set is classed as physicochemical.
Data set [16] addresses T7, Adenosine receptor A3 (Homo sapiens). Description: Inhibition of CA200645 binding to NanoLuc-fused human Adenosine A3 receptor expressed in HEK293-A cells using furimazine as substrate preincubated for 3 hrs followed by ligand washout and further incubated for 60 mins with CA200645 by NanoBRET assay. It is filed as cell-based. In a few lines:
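HEK293A cells transiently transfected (PEI) with N-terminal Nluc-A3R cDNA, assayed 48 h post-transfection. Cells incubated with competing ligands for 3 h in binding buffer, then washed 6 × 20 min. 5 nM CA200645 added for 60 min at room temperature, then 10 μM furimazine (final). BRET read as 610/460 nm emission ratio at 25 °C. Nonspecific binding defined with 1 μM MRS1220.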
For orientation: BRET reads energy transfer from a luciferase to a nearby fluorophore.

Each structure is given as a SMILES string. Calls of active or inactive are those of the source. The rule behind the calls is not given here.

Usually Ki stands for the equilibrium dissociation constant of an inhibitor or competing ligand from its target. By pKb is commonly meant the negative decadic logarithm of the Kb, by convention in mol/L.

T4 sequence (P29274 whole entry): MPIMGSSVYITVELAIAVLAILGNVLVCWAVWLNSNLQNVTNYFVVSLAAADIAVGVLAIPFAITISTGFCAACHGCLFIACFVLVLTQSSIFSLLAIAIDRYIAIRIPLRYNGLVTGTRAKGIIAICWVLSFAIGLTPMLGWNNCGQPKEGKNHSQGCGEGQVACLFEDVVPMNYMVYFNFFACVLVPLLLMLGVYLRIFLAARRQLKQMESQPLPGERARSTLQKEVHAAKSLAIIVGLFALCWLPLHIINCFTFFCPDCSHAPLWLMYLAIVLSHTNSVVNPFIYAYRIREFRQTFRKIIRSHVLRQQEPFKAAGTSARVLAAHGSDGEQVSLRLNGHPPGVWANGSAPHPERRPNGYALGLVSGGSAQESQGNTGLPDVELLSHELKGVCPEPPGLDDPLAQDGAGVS

For the molecule `CCCCn1c(=O)c2nc(C34CCC(C(=O)NCCCCCCCCN=[N+]=[N-])(CC3)CC4)[nH]c2n(CCCNC(=O)c2ccc(S(=O)(=O)F)cc2)c1=O`, the Ki is 3.7 nM in [1]; 16.1 nM in data set [2]; 10.2 nM in [3]; 6.7 nM in data set [4]; 2.4 nM in data set [5].

As for `CCCn1c(=O)[nH]c2nc(-c3ccc(S(=O)(=O)N4CCN(c5ccc(Cl)cc5)CC4)cc3)[nH]c2c1=O`, the pKb in data set [6] came out at 8.87. The Ki in [4] was 1.3 nM.

Consider `CCCCn1c(=O)c2nc(C34CCC(C(=O)NCCOCCOCCN=[N+]=[N-])(CC3)CC4)[nH]c2n(CCCNC(=O)c2ccc(S(=O)(=O)F)cc2)c1=O`, for which the Ki in [1] was 6.1 nM; in [2], 10 nM; in [3], 3.5 nM; in data set [7] it was 31.6 nM; in data set [4] it was 22.9 nM; in [8] it was 39.8 nM. The Ki in data set [5] amounted to 1.4 nM. Further, the pKb worked out at 7.64 in [6]; 8.86 in [9]; 8.45 in data set [10]; 7.5 in data set [11]; 7.4 in data set [12].

As for `CCCn1c(=O)c2nc(C34CCC(C(=O)NCCCN=[N+]=[N-])(CC3)CC4)[nH]c2n(CCCNC(=O)c2ccc(S(=O)(=O)F)cc2)c1=O`, the Ki in [1] came to 3.5 nM; in data set [2], 7.8 nM; in data set [3], 2.8 nM; in data set [7], 26.3 nM; in [4], 17.8 nM; in data set [8] it was 11 nM. In addition, in data set [5], the Ki is 0.6 nM. Moreover, the pKb in data set [6] worked out at 7.75; in [9], 9.19; in [10], 8.56; in data set [11] it was 7.58; in [12], 7.96.

`O[C@H]1CC[C@H](Nc2nc(-c3ccccc3)nc3[nH]ccc23)CC1`: the values for the Ki in data set [1], in data set [3] and in [5] were 0.6 nM, 0.4 nM and 0.5 nM, respectively. Also, the pKb is 9.27 in [9] and 9.44 in [10].

`CCCCn1c(=O)c2nc(C3CCCCC3)[nH]c2n(CCCNC(=O)c2ccc(S(=O)(=O)F)cc2)c1=O`: the Ki in data set [1] amounted to 12.1 nM; in data set [5], 26 nM. Moreover, the result in data set [13] was Active. Also, the result in [14] was inactive. In addition, the solubility entry in data set [15] is recorded as “Insoluble”. Further, in data set [9], the pKb amounted to 7.59.

For the molecule `C#CCCCCNC(=O)C12CCC(c3nc4c(=O)n(CCCC)c(=O)n(CCCNC(=O)c5ccc(S(=O)(=O)F)cc5)c4[nH]3)(CC1)CC2`, the Ki in data set [1] amounted to 1.6 nM; in data set [2] it was 9.3 nM; in data set [3], 3.9 nM; in data set [4], 35.4 nM; in [8] it was 43.7 nM; in [5], 0.6 nM. Also, in [16] (filed as antagonist), the inhibition result is “Active”.

`C#CCNC(=O)C12CCC(c3nc4c(=O)n(CCCC)c(=O)n(CCCNC(=O)c5ccc(S(=O)(=O)F)cc5)c4[nH]3)(CC1)CC2`: the Ki in data set [1] is 26.1 nM; in [2], 38.8 nM; in data set [3], 30.9 nM; in [8], 46.8 nM; in [5], 585 nM. In addition, the inhibition result in data set [16] (filed as antagonist) is “Active”. Also, the pKb in data set [9] came to 6.23; in data set [10], 7.51; in data set [12] it was 7.33.

With `CCCCn1c(=O)c2nc(C34CCC(C(=O)NCCCCN=[N+]=[N-])(CC3)CC4)[nH]c2n(CCCNC(=O)c2ccc(S(=O)(=O)F)cc2)c1=O`, the Ki turned out to be 166 nM in data set [7], 26.3 nM in data set [4] and 4.9 nM in data set [8].

On to `CCCCn1c(=O)c2nc(C34CCC(C(=O)OC)(CC3)CC4)[nH]c2n(CCCNC(=O)c2ccc(S(=O)(=O)F)cc2)c1=O`, for which the Ki in data set [1] came out at 17.3 nM; in [2] it was 89.3 nM; in data set [5] it was 17.1 nM. In addition, the inhibition result in data set [16] (filed as antagonist) was “Active”. This molecule also yielded a pKb in data set [9] of 7.77.

Consider `CCCCn1c(=O)c2nc(C34CCC(C(=O)NCCCN=[N+]=[N-])(CC3)CC4)[nH]c2n(CCCNC(=O)c2ccc(S(=O)(=O)O)cc2)c1=O`, for which the values for the Ki in [1] and in [5] were 605 nM and 87.5 nM, respectively. For the same molecule, in data set [16], the inhibition result was “inactive”. The same molecule displayed a pKb in data set [9] of 7.06.

For `CCCCn1c(=O)c2nc(C34CCC(C(=O)NCCOCCOCCOCCN=[N+]=[N-])(CC3)CC4)[nH]c2n(CCCNC(=O)c2ccc(S(=O)(=O)F)cc2)c1=O`, the Ki came out at 36.3 nM in data set [7], 95.5 nM in [4] and 8.3 nM in data set [8].

Turning to `CCCCn1c(=O)c2nc(C34CCC(C(=O)NCCCN=[N+]=[N-])(CC3)CC4)[nH]c2n(CCCNC(=O)c2ccc(S(=O)(=O)F)cc2)c1=O`, the inhibition result in data set [16] (filed as antagonist) was “Active”. Moreover, the Ki in data set [7] worked out at 38 nM; in [4], 79.4 nM; in data set [8], 4.2 nM.

Turning to `CCCCn1c(=O)c2nc(C34CCC(C(=O)OC)(CC3)CC4)[nH]c2n(CCCNC(=O)c2ccc(S(=O)(=O)O)cc2)c1=O`, the Ki in data set [1] was found to be 179 nM; in data set [5] it was 92 nM. Besides, the inhibition result in data set [16] is “inactive”. Also, in data set [9], the pKb was found to be 7.04.
